Data from PMC11964553 (Materials Today Bio, 2025).

Experiments:
[1] = Plasma pharmacokinetics in orthotopic 4T1 tumor-bearing mice; type: in vivo, BALB/c mice
[2] = Tissue quantification of Om and As in tumor; type: in vivo, BALB/c mice
In short: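 Orthotopic 4T1-luc tumor-bearing female BALB/c mice were dosed i.v. with free drug combination or co-loaded liposome. Tumor and organs were collected at 1, 2, 4, 6, 8, 10, 12 and 24 h, weighed, and homogenized in cold methanol at 4 °C, then spun at 12,000 rpm for 10 min at 4 °C. The pellet was re-extracted with cold chloroform and the supernatants pooled. Parameters came from a non-compartmental model; n = 6.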

[3] = cited from earlier work

## O=C1CCC[C@@H]2[C@H]3CCC[N+]4([O-])CCC[C@@H](CN12)[C@@H]34 (stereo partly drawn) [Free Om, oxymatrine]
[1]; BALB/c, mouse, iv, 2 mg/kg
  AUC: 1.01 ± 0.25 ng·h/mL
  Cmax: 1.75 ± 0.31 ng/mL
  MRT: 2.12 ± 1.19 h
  Tmax: 0.17 ± 0.01 h
  half-life: 5.66 ± 2.12 h
[2]; BALB/c, mouse, iv, 2 mg/kg
  AUC: 6.09 ± 3.96 ng·h/mL
  Cmax: 0.92 ± 0.43 ng/mL
  MRT: 6.95 ± 2.83 h
[3]
  log partition coefficient (log P): low

## CC(C)(O)[C@@H]1CC[C@](C)([C@H]2[C@@H](O)C[C@@]3(C)[C@@H]4C[C@H](O[C@@H]5O[C@H](CO)[C@@H](O)[C@H](O)[C@H]5O)[C@H]5C(C)(C)[C@@H](O[C@@H]6OC[C@@H](O)[C@H](O)[C@H]6O)CC[C@@]56C[C@@]46CC[C@]23C)O1 [Free As, Astragaloside IV]
[1]; i.v. 2.0 mg/kg Om and 1.5 mg/kg As, 4T1 tumor-bearing mice, n = 6
  Cmax of As in plasma: 52.22 ± 9.04 ng/mL
[1]; i.v., n = 6
  MRT of As in plasma: 1.73 ± 0.50 h
  Tmax of As in plasma: 0.17 ± 0.01 h
  t1/2 of As in plasma: 1.73 ± 1.03 h
[1]; time 0–24 h, i.v., n = 6
  AUC of As in plasma: 38.77 ± 12.39 ng·h/mL
[2]; i.v., n = 6
  Cmax of As in tumor: 0.64 ± 0.26 ng/mL
  MRT of As in tumor: 5.36 ± 2.05 h
[2]; time 0–24 h, i.v., n = 6
  AUC of As in tumor: 6.04 ± 2.43 ng·h/mL
[3]
  Solubility: poor solubility
